A word on the MIC: it is the lowest concentration found to suppress growth. A high value points to a less susceptible organism.

Converted amounts (≈) assume the structure as drawn. The source made the active and inactive calls. The calls are words filed in the database; no cut-off is given here.

In one assay the test system is Candida albicans. Description: Antifungal activity against Candida albicans ATCC 10231 after 48 hrs by broth dilution method. The following applies: ATCC 10231, 48 h. The format is functional. The essentials:
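Yeast grown 48 h at 28 °C in YPD broth (1% yeast extract, 2% peptone, 2% dextrose), centrifuged and washed twice in sterile water. Compounds dissolved in DMSO, serial twofold dilutions 120–0.9 µM in potato dextrose broth. Wells inoculated with about 10^3 cells/mL and incubated ~48–72 h at 28 °C. MIC (µM) read against controls; NCCLS broth dilution.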
Background: Broth dilution looks for growth in wells or tubes with falling amounts of substance.

The test system of the next assay is Aspergillus fumigatus. Kind of assay: Antifungal activity against Aspergillus fumigatus HIC 6094 after 48 hrs by broth dilution method. Conditions: HIC 6094, 48 h. The format is functional. In outline: (§1)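 Fungi grown on potato dextrose agar for two weeks at 28 °C. Spores washed three times and resuspended in water at 10⁵ spores/mL initial inoculum. Compounds dissolved in DMSO, serial twofold dilutions 120–0.9 µM in potato dextrose broth. Wells inoculated with about 10^4 cells/mL and incubated ~48–72 h at 28 °C. MIC (µM) read against controls; NCCLS broth dilution.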

The next assay relates to Trichophyton rubrum. Kind of assay: Antifungal activity against Trichophyton rubrum IFO 9185 after 48 hrs by broth dilution method. The format is functional. The following applies: IFO 9185, 48 h. In outline: as §1
The test system of assay [1] is Trichophyton mentagrophytes. Kind of assay: Antifungal activity against Trichophyton mentagrophytes IFO 40996 after 48 hrs by broth dilution method. The format is functional. Conditions: IFO 40996, 48 h. In outline:
as §1

The test system of assay [2] is Ditylenchus myceliophagus. Description: Nematicidal activity against Ditylenchus myceliophagus assessed as immobile nematodes after 2 days. Format: functional.
The subject of a further assay is Caenorhabditis elegans. Kind of assay: Nematicidal activity against Caenorhabditis elegans assessed as immobile nematodes after 2 days. The format is functional, organism-based. In outline: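 Worms raised on 8P plates with Na22 bacteria as food. Adults from five-day cultures suspended in water at about 100–250 nematodes/mL. 100 µL of suspension added to compound solutions at various concentrations in 24-well plates at 25 °C. Percentage of immobile worms scored after two days; LD50 derived.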

Take `COc1ccccc1C1SC2C(=NOC2c2ccc(F)cc2)N1c1ccc(O)cc1` (centres undefined): the MIC in the assay on Candida albicans is 60 µM (≈ 25.3 µg/mL); in the assay on Aspergillus fumigatus, 60 µM (≈ 25.3 µg/mL); in the assay on Trichophyton rubrum, greater than 120 µM; in assay [1] it was 60 µM (≈ 25.3 µg/mL).

With `COc1ccc(Cc2ccc(OC)c(C3SC4C(=NOC4c4ccc(F)cc4)N3c3ccc(O)cc3)c2)cc1C1SC2C(=NOC2c2ccc(F)cc2)N1c1ccc(O)cc1` (centres undefined), the MIC was found to be 15 µM (≈ 12.9 µg/mL) with Candida albicans, 15 µM (≈ 12.9 µg/mL) in the assay with Aspergillus fumigatus, 7.5 µM (≈ 6.43 µg/mL) in the assay on Trichophyton rubrum and 7.5 µM (≈ 6.43 µg/mL) in assay [1]. Also, the result (in assay [2]; with Caenorhabditis elegans) was Active.

Regarding `C[C@@H]1[C@H](O)[C@@H](C)/C=C/C=C/C=C/C=C/C=C/C=C/C=C/[C@H](O[C@@H]2O[C@H](C)[C@@H](O)[C@H](N)[C@@H]2O)C[C@@H]2O[C@](O)(C[C@@H](O)C[C@@H](O)[C@H](O)CC[C@@H](O)C[C@@H](O)CC(=O)O[C@H]1C)C[C@H](O)[C@H]2C(=O)O` [AMPHOTERICIN B], the MIC against Candida albicans is 7.5 µM (≈ 6.93 µg/mL); against Aspergillus fumigatus it was 3.75 µM (≈ 3.47 µg/mL); against Trichophyton rubrum, 3.75 µM (≈ 3.47 µg/mL); in assay [1], 3.75 µM (≈ 3.47 µg/mL).

Consider `COc1ccccc1C1SC2C(=NOC2c2ccc(F)cc2)N1c1ccc(F)cc1` (centres undefined), for which the MIC in the assay with Candida albicans worked out at 120 µM (≈ 50.9 µg/mL); against Aspergillus fumigatus it was 60 µM (≈ 25.5 µg/mL); against Trichophyton rubrum it was 60 µM (≈ 25.5 µg/mL); in assay [1], 60 µM (≈ 25.5 µg/mL).

Consider `COc1ccc(Cc2ccc(OC)c(C3SC4C(=NOC4c4ccc(F)cc4)N3c3ccccc3)c2)cc1C1SC2C(=NOC2c2ccc(F)cc2)N1c1ccccc1` (centres undefined), for which the minimal inhibitory concentration (MIC) stood at 30 µM (≈ 24.7 µg/mL) with Candida albicans, 60 µM (≈ 49.5 µg/mL) with Aspergillus fumigatus, 30 µM (≈ 24.7 µg/mL) in the assay with Trichophyton rubrum and 60 µM (≈ 49.5 µg/mL) in assay [1]. In addition, the outcome (in assay [2]; in the assay on Caenorhabditis elegans) was Active.

With `COc1ccc(Cc2ccc(OC)c(C3SC4C(=NOC4c4ccc(F)cc4)N3c3ccc(F)cc3)c2)cc1C1SC2C(=NOC2c2ccc(F)cc2)N1c1ccc(F)cc1` (centres undefined), the MIC (against Candida albicans; against Aspergillus fumigatus; in the assay on Trichophyton rubrum; in assay [1]) was 3.75 µM (≈ 3.23 µg/mL) in each case. Further, the result (in assay [2]; in the assay on Caenorhabditis elegans) was Active.

Regarding `COc1ccc(Cc2ccc(OC)c(C3SC4C(=NOC4c4ccc(F)cc4)N3c3ccc(C)cc3)c2)cc1C1SC2C(=NOC2c2ccc(F)cc2)N1c1ccc(C)cc1` (centres undefined), the MIC was 7.5 µM (≈ 6.4 µg/mL) with Candida albicans, 30 µM (≈ 25.6 µg/mL) against Aspergillus fumigatus, greater than 120 µM in the assay on Trichophyton rubrum and 15 µM (≈ 12.8 µg/mL) in assay [1]. The outcome (in assay [2]; with Caenorhabditis elegans) was Active.

`COc1ccc(Cc2ccc(OC)c(C3SC4C(=NOC4c4ccc(F)cc4)N3c3ccc([N+](=O)[O-])cc3)c2)cc1C1SC2C(=NOC2c2ccc(F)cc2)N1c1ccc([N+](=O)[O-])cc1` (centres undefined): the minimum inhibitory concentration (MIC) in the assay with Candida albicans is 15 µM (≈ 13.7 µg/mL); against Aspergillus fumigatus, 30 µM (≈ 27.4 µg/mL); against Trichophyton rubrum, 30 µM (≈ 27.4 µg/mL); in assay [1] it was 7.5 µM (≈ 6.86 µg/mL). The result (in assay [2]; in the assay with Caenorhabditis elegans) was Active.

Turning to `COc1ccccc1C1SC2C(=NOC2c2ccc(F)cc2)N1c1ccc([N+](=O)[O-])cc1` (centres undefined), the MIC in the assay on Candida albicans was found to be 30 µM (≈ 13.5 µg/mL); in the assay on Aspergillus fumigatus, 60 µM (≈ 27.1 µg/mL); against Trichophyton rubrum, 120 µM (≈ 54.2 µg/mL); in assay [1], 30 µM (≈ 13.5 µg/mL).

In the case of `COc1ccccc1C1SC2C(=NOC2c2ccc(F)cc2)N1c1ccc(Cl)cc1` (centres undefined), the minimum inhibitory concentration (MIC) (in the assay with Candida albicans; with Aspergillus fumigatus; with Trichophyton rubrum; in assay [1]) was 30 µM (≈ 13.2 µg/mL) throughout.

Regarding `COc1ccccc1C1SC2C(=NOC2c2ccc(F)cc2)N1c1ccccc1` (centres undefined), the MIC against Candida albicans was 120 µM (≈ 48.8 µg/mL); in the assay on Aspergillus fumigatus, greater than 120 µM; with Trichophyton rubrum, greater than 120 µM; in assay [1] it was greater than 120 µM.

Take `COc1ccc(Cc2ccc(OC)c(C3SC4C(=NOC4c4ccc(F)cc4)N3c3ccccc3C)c2)cc1C1SC2C(=NOC2c2ccc(F)cc2)N1c1ccccc1C` (centres undefined): the MIC (against Candida albicans; in the assay with Aspergillus fumigatus; against Trichophyton rubrum; in assay [1]) was 3.75 µM (≈ 3.2 µg/mL) throughout. In addition, the outcome (in assay [2]; with Caenorhabditis elegans) was Active.

For `COc1ccccc1C1SC2C(=NOC2c2ccc(F)cc2)N1c1ccc(C)cc1` (centres undefined), the MIC in the assay on Candida albicans is 60 µM (≈ 25.2 µg/mL); with Aspergillus fumigatus, 120 µM (≈ 50.5 µg/mL); in the assay on Trichophyton rubrum, greater than 120 µM; in assay [1] it was 120 µM (≈ 50.5 µg/mL).

Consider `COc1ccccc1C1SC2C(=NOC2c2ccc(F)cc2)N1c1ccccc1C` (centres undefined), for which the MIC against Candida albicans was 60 µM (≈ 25.2 µg/mL); in the assay on Aspergillus fumigatus it was 30 µM (≈ 12.6 µg/mL); against Trichophyton rubrum, 15 µM (≈ 6.31 µg/mL); in assay [1], 30 µM (≈ 12.6 µg/mL).

For the compound `COc1ccc(Cc2ccc(OC)c(C3SC4C(=NOC4c4ccc(F)cc4)N3c3ccc(Cl)cc3)c2)cc1C1SC2C(=NOC2c2ccc(F)cc2)N1c1ccc(Cl)cc1` (centres undefined), the MIC (with Candida albicans; against Aspergillus fumigatus; against Trichophyton rubrum; in assay [1]) was 3.75 µM (≈ 3.35 µg/mL) in each case. Moreover, the outcome (in assay [2]; in the assay with Caenorhabditis elegans) was Active.

(Values after ChEMBL document CHEMBL1165873, “Synthesis and in vitro study of methylene-bis-tetrahydro[1,3]thiazolo[4,5-c]isoxazoles as potential nematicidal agents” (2010).)
